Test results taken from article PMC6001664 (Chemmedchem, 2018).
≈ marks a conversion by molar mass, not a printed value. Like-named read-outs stand apart in the source and are kept apart here. Each block holds one molecule with its values, some of them ahead of it.

How the values were obtained:
[1] = target: T1, PHD1 (Homo sapiens, UniProt Q96KS0); assay: Biochemical HIF-PH enzyme assay; settings: for dependence of potency (IC50) on Fe^2+ concentration: Fe^2+ varied in reaction buffer (3 μM and 30 μM, Figure 3); for LipE (lipophilic binding efficiency): LipE=pIC50−logD 7.5; for BEI (binding efficiency index): from pIC50 and molecular weight
T1 sequence (Q96KS0 whole entry, the tested form may be a part): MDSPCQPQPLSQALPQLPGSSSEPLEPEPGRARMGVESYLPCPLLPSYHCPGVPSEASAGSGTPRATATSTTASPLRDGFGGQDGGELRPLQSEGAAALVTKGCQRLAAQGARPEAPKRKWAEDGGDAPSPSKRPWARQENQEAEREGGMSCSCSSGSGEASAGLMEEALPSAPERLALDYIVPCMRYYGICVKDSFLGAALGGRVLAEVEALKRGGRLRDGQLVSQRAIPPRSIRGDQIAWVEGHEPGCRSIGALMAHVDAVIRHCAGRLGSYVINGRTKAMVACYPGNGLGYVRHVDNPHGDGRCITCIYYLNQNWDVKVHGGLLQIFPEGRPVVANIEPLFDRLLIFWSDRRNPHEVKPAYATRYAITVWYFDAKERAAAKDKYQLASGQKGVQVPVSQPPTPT
How it was run: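 Human HIF-PH hydroxylates Pro564 of a HIF peptide (aa 556–574). The hydroxylated peptide binds europium-labelled recombinant VBC complex, and inhibition is read as lower fluorescence. Iron dependence was tested at 3 and 30 μM Fe²⁺. LipE = pIC50 − logD7.5; BEI derived from pIC50 and corrected molecular weight.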

[2] = tested on: endogenous HIF in recombinant A549 lung carcinoma cell; assay: HIF-reporter cell assay; type: cell-based
[3] = tested on: HIF‐1α in HeLa cells; assay: Induction of HIF-1α in HeLa cell cultures; type: cell-based; settings: human HeLa cell cultures
[4] = tested on: EPO in HuH cells; assay: EPO induction in hepatoma HuH cells; type: cell-based, human
[5] = tested on: plasma EPO; assay: EPO mRNA / plasma EPO in mice; type: in vivo; settings: for plasma EPO concentration: 4 h after p.o. dosing of 100 mg kg^−1, baseline ≈120 pg mL^−1
[6] = tested on: plasma EPO; assay: Plasma EPO in rats after oral dosing; type: in vivo; settings: 4 h (Figure 7), BAY-908 50 mg kg^−1
[7] = tested on: hematocrit and reticulocytes; assay: Hematocrit and reticulocytes in mice; type: in vivo
[8] = Elimination of iron via urine in rats; type: in vivo; settings: oral administration
[9] = logD 7.5 by HPLC retention time correlation; type: physicochemical; settings: pH 7.5
How it was run: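 logD at pH 7.5 was estimated by correlating HPLC retention times with those of reference compounds of known logD7.5.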

[10] = Aqueous solubility; type: physicochemical; settings: water
[11] = tested on: major CYP isoforms; assay: CYP profile; type: in vitro ADME
[12] = tested on: broad range of targets including 2‐OG‐dependent dioxygenases, metalloenzymes, nuclear hormone receptors and cell surface receptors; assay: Lead profiling selectivity panel
[13] = Pharmacokinetic studies in rats; type: in vivo; settings: rat; for clearance: blood, iv, 2 mg/kg; for Relative bioavailability (Tylose suspension) / bioavailability as Tylose suspension: p.o.; for Relative bioavailability (Tylose suspension): 0.5 % Tylose in water vs solution; for bioavailability as Tylose suspension: 0.5 % Tylose in water
[14] = Early safety profile
[15] = pKa determination by spectrophotometry; type: physicochemical; settings: aqueous solution
[16] = target: T1, PHD1; settings: cited from earlier work
[17] = tested on: PHD3; settings: salt-free compound; cited from earlier work
[18] = cited from earlier work
[19] = sodium salt; cited from earlier work
[20] = metabolite of molidustat; cited from earlier work
[21] = Homo sapiens, A549, read-out: EC50 HIF-reporter cell assay

Structure (SMILES): Cc1nn(-c2ccccn2)c(O)c1-c1cccnc1 [Compound 3]
IC50 [1]: 3500 nM

Structure (SMILES): O=c1c(-c2cccnc2)n[nH]n1-c1ccccn1 [Compound 4]
IC50 [1]: 24000 nM

Structure (SMILES): S=c1c(-c2cccnc2)c[nH]n1-c1ccccn1 [Compound 5]
IC50 [1]: 7500 nM

Structure (SMILES): Nc1c(-c2cccnc2)cnn1-c1ccccn1 [Compound 6]
IC50 [1]: > 50000 nM

Structure (SMILES): COc1c(-c2cccnc2)cnn1-c1ccccn1 [Compound 8]
IC50 [1]: > 50000 nM

Structure (SMILES): Cn1cc(-c2cccnc2)c(=O)n1-c1ccccn1 [Compound 9]
IC50 [1]: > 50000 nM

Structure (SMILES): Oc1c(-c2cccnc2)ncnc1-c1ccccn1 [Compound 10]
IC50 [1]: > 50000 nM

Structure (SMILES): Cc1cccc(-n2[nH]cc(-c3cccnc3)c2=O)n1 [Compound 13]
IC50 [1]: 8900 nM

Structure (SMILES): O=c1c(-c2cccnc2)c[nH]n1-c1cc(COCc2ccccc2)ccn1 [Compound 18]
IC50 [1]: 2900 nM

Structure (SMILES): Cc1cncc(-c2cnn(-c3ccccn3)c2O)c1 [Compound 30]
IC50 [1]: 1700 nM

Structure (SMILES): Cc1ccc(-c2c[nH]n(-c3ccccn3)c2=O)cn1 [Compound 31]
IC50 [1]: 3200 nM

Structure (SMILES): O=c1c(-c2cnccn2)c[nH]n1-c1ccccn1 [Compound 36]
IC50 [1]: 28000 nM

Structure (SMILES): Oc1c(-n2ccnn2)cnn1-c1cc(N2CCOCC2)ncn1 [Compound 45, 1‐[6‐(Morpholin‐4‐yl)pyrimidin‐4‐yl]‐4‐(1H‐1,2,3‐triazol‐1‐yl)‐1H‐pyrazol‐5‐ol]
dependence of potency (IC50) on Fe^2+ concentration [1]: independent
LipE (lipophilic binding efficiency) [1]: 6.1
BEI (binding efficiency index) [1]: 20.1
EC50 [2, 21]: 8400 nM
plasma EPO concentration [5]: ≈ 4000 pg mL^−1
plasma EPO concentration in rats [6]: Very high EPO induction
pK a [15]: 4.4
chromatographic logD [9]: 0.27
solubility [10]: 140 µg/mL (≈ 445 µM)
CYP profile / CYP inhibition [11]: favorable
selectivity profile in lead profiling panel [12]: favorable
clearance [13]: 18.3 mL/min/kg
bioavailability as Tylose suspension [13]: remained unchanged
Relative bioavailability (Tylose suspension) [13]: 102%
change in potency on variation of Fe^2+ concentration ([16]; Fe^2+ in the reaction buffer varied by a factor of 30): ≤ 2 fold
IC50 ([16]; biochemical assay, PHD1, HCl salt, ref 30 (WO2008067871 A1, example 72)): 490 nM
IC50 [17]: 450 nM
water uptake ([18]; 20–35 °C, normal pressure, >20 % relative humidity): up to 6 % w/w

Structure (SMILES): [Na+].[O-]c1c(-n2ccnn2)cnn1-c1cc(N2CCOCC2)ncn1 [Compound 84, Sodium 1‐[6‐(morpholin‐4‐yl)pyrimidin‐4‐yl]‐4‐(1 H ‐1,2,3‐triazol‐1‐yl)‐1H‐pyrazol‐5‐olate]
solubility in water [19]: 28000 µg/mL
water content ([18]; 20–35 °C, normal pressure): < 0.5 % w/w
change of water content ([18]; relative humidity of up to 90 %): < 0.5 % w/w

Structure (SMILES): O=C(O)[C@H]1O[C@@H](n2cc(-n3ccnn3)c(=O)n2-c2cc(N3CCOCC3)ncn2)[C@H](O)[C@@H](O)[C@@H]1O [Compound 85, 1‐(Beta‐D‐glucopyranuronosyl)‐2‐[6‐(morpholin‐4‐yl)pyrimidin‐4‐yl]‐4‐(1H‐1,2,3‐triazol‐1‐yl)‐1,2‐dihydro‐3H‐pyrazol‐3‐one]
CYP profile / CYP inhibition [11]: no relevant CYP inhibition
excreted via urine [20]: 85 % of dose

Structure (SMILES): [Cl][Co][Cl] [cobalt chloride, reference compound]
EC50 ([2]; read-out: EC50 HIF-reporter cell assay, A549 HIFRE2 luciferase reporter): ~50000 nM

Structure (SMILES): CC(=O)N(O)CCCCCNC(=O)CCC(=O)N(O)CCCCCNC(=O)CCC(=O)N(O)CCCCCN [deferoxamine, reference compound]
EC50 [2, 21]: ~25000 nM

Second part, led by results:

IC50 [1]: 430 nM
dependence of potency (IC50) on Fe^2+ concentration [1]: only minor changes
LipE (lipophilic binding efficiency) [1]: 5.8
BEI (binding efficiency index) [1]: 26.7
EC50 [2, 21]: 4900 nM
EC50 ([4]; Homo sapiens, read-out: EC50 EPO mRNA induction): 1900 nM
chromatographic logD [9]: 0.6
solubility [10]: < 1 µg/mL
CYP profile / CYP inhibition [11]: clean
clearance [13]: 48.3 mL/min/kg
Relative bioavailability (Tylose suspension) [13]: 26%
Structure (SMILES): Oc1c(-c2cccnc2)cnn1-c1ccccn1 [Compound 1, 1‐(Pyridin‐2‐yl)‐4‐(pyridin‐3‐yl)‐1H‐pyrazol‐5‐ol]
concentration at which HIF‐1α was detected [3]: > 0.25 µM
increase in EPO concentration in the supernatant compared with baseline ([4]; human hepatoma HuH cells): threefold
plasma EPO concentration [5]: ≈ 900 pg mL^−1
EPO mRNA and plasma EPO levels / EPO induction ([5]; after i.p. and p.o. administration): increased
plasma EPO concentration in rats [6]: increased
hematocrit and reticulocytes [7]: increase
elimination of iron via urine [8]: did not result in any increased elimination of iron via urine
selectivity profile in lead profiling panel [12]: favorable

IC50 [1]: 340 nM
Structure (SMILES): Cc1ccnc(-n2[nH]cc(-c3cccnc3)c2=O)c1 [Compound 11]

IC50 [1]: 1700 nM
Structure (SMILES): Cc1ccc(-n2[nH]cc(-c3cccnc3)c2=O)nc1 [Compound 12]

IC50 [1]: 1500 nM
Structure (SMILES): O=c1c(-c2cccnc2)c[nH]n1-c1cc(CO)ccn1 [Compound 17]

IC50 [1]: 880 nM
Structure (SMILES): COc1cc(-n2[nH]cc(-c3cccnc3)c2=O)ncn1 [Compound 20]

IC50 [1]: 1500 nM
Structure (SMILES): O=c1c(-c2cccnc2)c[nH]n1-c1cc(N2CCCCC2)ncn1 [Compound 22]

IC50 [1]: 180 nM
Structure (SMILES): O=c1c(-c2cccnc2)c[nH]n1-c1cc(N2CCOCC2)ncn1 [Compound 23]

IC50 [1]: 650 nM
EC50 [2, 21]: 5300 nM
Structure (SMILES): CCOC(=O)c1ccc(-n2[nH]cc(-c3cccnc3)c2=O)nc1 [Compound 25]

IC50 [1]: 1100 nM
Structure (SMILES): O=c1c(-c2cccnc2)c[nH]n1-c1ccc(COCc2ccccc2)cn1 [Compound 27]

IC50 [1]: 190 nM
Structure (SMILES): COc1ccc(-c2c[nH]n(-c3ccccn3)c2=O)cn1 [Compound 33]

IC50 [1]: 100 nM
Structure (SMILES): N#Cc1ccc(-c2c[nH]n(-c3ccccn3)c2=O)cn1 [Compound 34]

IC50 [1]: 1000 nM
Structure (SMILES): N#Cc1cncc(-c2cnn(-c3ccccn3)c2O)c1 [Compound 35]

IC50 [1]: 150 nM
Structure (SMILES): O=c1c(-n2cnc(C(F)(F)F)c2)c[nH]n1-c1ccccn1 [Compound 38]

IC50 [1]: 790 nM
EC50 [2, 21]: > 20000 nM
Structure (SMILES): O=c1c(-n2ccnn2)c[nH]n1-c1ccccn1 [Compound 41]

IC50 [1]: 330 nM
Structure (SMILES): Cc1cn(-c2c[nH]n(-c3ccccn3)c2=O)nn1 [Compound 42]

IC50 [1]: 500 nM
LipE (lipophilic binding efficiency) [1]: 5.3
BEI (binding efficiency index) [1]: 20.2
EC50 [2, 21]: 4900 nM
chromatographic logD [9]: 1
solubility [10]: 520 µg/mL (≈ 1670 µM)
CYP profile / CYP inhibition [11]: not optimal
clearance [13]: 21.7 mL/min/kg
bioavailability as Tylose suspension [13]: remained unchanged
Relative bioavailability (Tylose suspension) [13]: 97%
Structure (SMILES): Oc1c(-n2ccnc2)cnn1-c1cc(N2CCCCC2)ncn1 [Compound 44, 4‐(1H‐Imidazol‐1‐yl)‐1‐[6‐(piperidin‐1‐yl)pyrimidin‐4‐yl]‐1H‐pyrazol‐5‐ol]
plasma EPO concentration [5]: ≈ 3000 pg mL^−1
plasma EPO concentration in rats [6]: improved
early safety profile [14]: not optimal
